Data from paper PMC9071996 (RSC Advances, 2019).

Tests used:
Type in all cases: cell-based
RPMI-8226 cells = experiment: MTS cytotoxicity assay, RPMI-8226; conditions: Homo sapiens, RPMI-8226, 72 h, read-out: IC50 (μM) RPMI-8226
In short: (§1)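 MTS viability assay in A549, MDA-MB-231 and RPMI-8226 human cancer cells. All compounds were first screened at 10 and 50 μM. Compounds that crossed a set viability threshold in this screen went on to IC50 determination.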

GES-1 cells = experiment: MTS cytotoxicity assay, normal GES-1 cells; conditions: Homo sapiens, GES1, 72 h, read-out: IC50 (μM) GES-1
MDA-MB-231 cells = experiment: MTS cytotoxicity assay, MDA-MB-231; conditions: Homo sapiens, MDA-MB-231, 72 h, read-out: IC50 (μM) MBA-MD-231
In short: as §1

A549 cells = experiment: MTS cytotoxicity assay, A549; conditions: Homo sapiens, A549, 72 h, read-out: IC50 (μM) A549
In short: as §1

Row | SMILES | IC50 (RPMI-8226 cells) | IC50 (GES-1 cells) | IC50 (MDA-MB-231 cells) | IC50 (A549 cells)
1 | CC12CCC(c3c(-c4ccccc4O)nc(N)nc31)C2(C)C (stereo not drawn) [Compound 3p, 2-(2-Amino-8,9,9-trimethyl-5,6,7,8-tetrahydro-5,8-methanoquinazolin-4-yl)phenol] | > 50 µM | > 50 µM | 16.3 ± 0.26 µM | 14 ± 0.16 µM
2 | CC12CCC(c3c(-c4ccc([N+](=O)[O-])cc4)nc(N)nc31)C2(C)C (stereo not drawn) [Compound 3w, 8,9,9-Trimethyl-4-(4-nitrophenyl)-5,6,7,8-tetrahydro-5,8-methanoquinazolin-2-amine] | 9.58 ± 0.11 µM | > 50 µM | 6.21 ± 0.14 µM | 10.84 ± 0.09 µM
3 | CN(C)c1ccc(-c2nc(N)nc3c2C2CCC3(C)C2(C)C)cc1 (stereo not drawn) [Compound 3v, 4-(4-(Dimethylamino)phenyl)-8,9,9-trimethyl-5,6,7,8-tetrahydro-5,8-methanoquinazolin-2-amine] | > 50 µM | > 50 µM | > 50 µM | > 50 µM
4 | CC12CCC(c3c(-c4ccccc4)nc(N)nc31)C2(C)C (stereo not drawn) [Compound 3x, 8,9,9-Trimethyl-4-phenyl-5,6,7,8-tetrahydro-5,8-methanoquinazolin-2-amine] | > 50 µM | > 50 µM | 29.88 ± 0.16 µM | > 50 µM
5 | CC12CCC(c3c(-c4ccncc4)nc(N)nc31)C2(C)C (stereo not drawn) [Compound 3u, 8,9,9-Trimethyl-4-(pyridin-4-yl)-5,6,7,8-tetrahydro-5,8-methanoquinazolin-2-amine] | > 50 µM | > 50 µM | > 50 µM | > 50 µM
6 | CC12CCC(c3c(-c4cccc(Cl)c4)nc(N)nc31)C2(C)C (stereo not drawn) [Compound 3e, 4-(3-Chlorophenyl)-8,9,9-trimethyl-5,6,7,8-tetrahydro-5,8-methanoquinazolin-2-amine] | 10.4 ± 0.35 µM | > 50 µM | 23.3 ± 0.44 µM | 10.63 ± 0.09 µM
7 | Cc1ccccc1-c1nc(N)nc2c1C1CCC2(C)C1(C)C (stereo not drawn) [Compound 3j, 8,9,9-Trimethyl-4-(o-tolyl)-5,6,7,8-tetrahydro-5,8-methanoquinazolin-2-amine] | > 50 µM | > 50 µM | 26.2 ± 0.4 µM | 22.54 ± 0.15 µM
8 | Cc1ccc(-c2nc(N)nc3c2C2CCC3(C)C2(C)C)cc1 (stereo not drawn) [Compound 3l, 8,9,9-Trimethyl-4-(p-tolyl)-5,6,7,8-tetrahydro-5,8-methanoquinazolin-2-amine] | 13.86 ± 0.09 µM | > 50 µM | 15.68 ± 0.14 µM | 15.32 ± 0.09 µM
9 | COc1ccccc1-c1nc(N)nc2c1C1CCC2(C)C1(C)C (stereo not drawn) [Compound 3m, 4-(2-Methoxyphenyl)-8,9,9-trimethyl-5,6,7,8-tetrahydro-5,8-methanoquinazolin-2-amine] | > 50 µM | > 50 µM | > 50 µM | > 50 µM
10 | CC12CCC(c3c(-c4ccccn4)nc(N)nc31)C2(C)C (stereo not drawn) [Compound 3s, 8,9,9-Trimethyl-4-(pyridin-2-yl)-5,6,7,8-tetrahydro-5,8-methanoquinazolin-2-amine] | > 50 µM | > 50 µM | > 50 µM | > 50 µM
11 | COc1ccc(-c2nc(N)nc3c2C2CCC3(C)C2(C)C)cc1 (stereo not drawn) [Compound 3o, 4-(4-Methoxyphenyl)-8,9,9-trimethyl-5,6,7,8-tetrahydro-5,8-methanoquinazolin-2-amine] | > 50 µM | > 50 µM | > 50 µM | > 50 µM
12 | CC12CCC(c3c(-c4ccccc4F)nc(N)nc31)C2(C)C (stereo not drawn) [Compound 3a, 4-(2-Fluorophenyl)-8,9,9-trimethyl-5,6,7,8-tetrahydro-5,8-methanoquinazolin-2-amine] | > 50 µM | > 50 µM | 32.85 ± 0.31 µM | > 50 µM
13 | CC12CCC(c3c(-c4ccc(Br)cc4)nc(N)nc31)C2(C)C (stereo not drawn) [Compound 3i, 4-(4-Bromophenyl)-8,9,9-trimethyl-5,6,7,8-tetrahydro-5,8-methanoquinazolin-2-amine] | 18.94 ± 0.08 µM | > 50 µM | 8.66 ± 0.17 µM | 16.45 ± 0.04 µM
14 | CC12CCC(c3c(-c4cccc(F)c4)nc(N)nc31)C2(C)C (stereo not drawn) [Compound 3b, 4-(3-Fluorophenyl)-8,9,9-trimethyl-5,6,7,8-tetrahydro-5,8-methanoquinazolin-2-amine] | > 50 µM | > 50 µM | 28.56 ± 0.26 µM | 24.35 ± 0.01 µM
15 | COc1cccc(-c2nc(N)nc3c2C2CCC3(C)C2(C)C)c1 (stereo not drawn) [Compound 3n, 4-(3-Methoxyphenyl)-8,9,9-trimethyl-5,6,7,8-tetrahydro-5,8-methanoquinazolin-2-amine] | > 50 µM | > 50 µM | > 50 µM | > 50 µM
16 | CC12CCC(c3c(-c4cccnc4)nc(N)nc31)C2(C)C (stereo not drawn) [Compound 3t, 8,9,9-Trimethyl-4-(pyridin-3-yl)-5,6,7,8-tetrahydro-5,8-methanoquinazolin-2-amine] | > 50 µM | > 50 µM | > 50 µM | > 50 µM
17 | COc1cc([C@@H]2c3cc4c(cc3[C@@H](O[C@@H]3O[C@@H]5CO[C@@H](C)O[C@H]5[C@H](O)[C@H]3O)[C@H]3COC(=O)[C@H]23)OCO4)cc(OC)c1O [Etoposide, reference compound] | 1.92 ± 0.17 µM | 8.89 ± 0.7 µM | 3.97 ± 0.45 µM | 10.9 ± 0.79 µM
18 | CC12CCC(c3c(-c4ccccc4Br)nc(N)nc31)C2(C)C (stereo not drawn) [Compound 3g, 4-(2-Bromophenyl)-8,9,9-trimethyl-5,6,7,8-tetrahydro-5,8-methanoquinazolin-2-amine] | > 50 µM | > 50 µM | 18.3 ± 0.26 µM | 23.32 ± 0.03 µM
19 | Cc1cccc(-c2nc(N)nc3c2C2CCC3(C)C2(C)C)c1 (stereo not drawn) [Compound 3k, 8,9,9-Trimethyl-4-(m-tolyl)-5,6,7,8-tetrahydro-5,8-methanoquinazolin-2-amine] | > 50 µM | > 50 µM | 20 ± 0.09 µM | 18 ± 0.18 µM
20 | CC12CCC(c3c(-c4cccc(O)c4)nc(N)nc31)C2(C)C (stereo not drawn) [Compound 3q, 3-(2-Amino-8,9,9-trimethyl-5,6,7,8-tetrahydro-5,8-methanoquinazolin-4-yl)phenol] | > 50 µM | > 50 µM | > 50 µM | > 50 µM
21 | CC12CCC(c3c(-c4cccc(Br)c4)nc(N)nc31)C2(C)C (stereo not drawn) [Compound 3h, 4-(3-Bromophenyl)-8,9,9-trimethyl-5,6,7,8-tetrahydro-5,8-methanoquinazolin-2-amine] | > 50 µM | > 50 µM | > 50 µM | > 50 µM
22 | CC12CCC(c3c(-c4ccc(O)cc4)nc(N)nc31)C2(C)C (stereo not drawn) [Compound 3r, 4-(2-Amino-8,9,9-trimethyl-5,6,7,8-tetrahydro-5,8-methanoquinazolin-4-yl)phenol] | > 50 µM | > 50 µM | > 50 µM | > 50 µM
23 | CC12CCC(c3c(-c4ccc(F)cc4)nc(N)nc31)C2(C)C (stereo not drawn) [Compound 3c, 4-(4-Fluorophenyl)-8,9,9-trimethyl-5,6,7,8-tetrahydro-5,8-methanoquinazolin-2-amine] | 9.3 ± 0.34 µM | > 50 µM | 12.59 ± 0.04 µM | 12.63 ± 0.02 µM
24 | CC12CCC(c3c(-c4ccccc4Cl)nc(N)nc31)C2(C)C (stereo not drawn) [Compound 3d, 4-(2-Chlorophenyl)-8,9,9-trimethyl-5,6,7,8-tetrahydro-5,8-methanoquinazolin-2-amine] | 11.4 ± 0.18 µM | > 50 µM | 25.5 ± 0.39 µM | 16.9 ± 0.5 µM
